Screens (PubChem BioAssay)
Shown is part of a subset that was picked to be rich in hits.
L major viab: inhibitors of Leishmania major promastigote growth | AID 1063 | actives 9% (n = 200,000) | inhibition, % at 10 µM | Leishmania major promastigotes, resazurin fluorescence viability; in the data active = inhibition above about 50%;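 note: promastigotes grown with compound for 44 hours at 28 °C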
Hsp70 activator: transcriptional activators of Hsp70 | HeLa Hsp70 promoter luciferase reporter, luminescence; scaled: vehicle 0, proteasome-inhibitor control 100% | activation, % at 10 µM | actives 0.04% (n = 200,000) | AID 1203;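 active = activation above the mean across all tested compounds plus 3 SD, cutoff set per campaign, cut at about 5.5% in these data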;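 note: 100% = MG132 at 30 µM as the positive control and 0% = DMSO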
HSF1 inh: HSF1 inhibition; NIH3T3-HGL HSE-luciferase, MG132-induced, luminescence 8 h; stronger effect = lower value; activity change, negative = inhibition, % at 7.5 µM (by protocol); actives 0.77% (n = 300,000); AID 2098;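 active = more than half of replicate wells show activity change below -50%, luminescence cut by over half; inconclusive = some wells, but at most half, below -50%; inactive = no replicate well below -50%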;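 note: luciferase reports HSF-1 transcriptional activity via heat shock element; 0% = median of DMSO wells and -100% = zero luminescence signal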
T cruzi inh: blocks replication of Trypanosoma cruzi | T. cruzi beta-gal in NIH3T3, luminescence, 90 h | inhibition, % (concentration not given with the values) | actives 1.4% (n = 300,000);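 active = mean inhibition across valid replicates above about 55%, limit read from the data; inconclusive = mean below that limit but half or more replicates reach it; inactive = mean below it, under half of replicates reach it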;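 note: signal also drops with host cell toxicity which is not excluded here; 0% = plate median of DMSO wells and 100% = zero luminescence signal; higher percent means less beta-gal luminescence so fewer parasites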
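System – NIH/3T3 host cells with β-galactosidase reporter T. cruzi · Doses – single 50 nL compound addition per well in DMSO · Reagent – 5000 T. cruzi trypomastigotes/well · Medium – Low-serum DMEM with 2% FBS · Timing – ≥90 h infection period, 3 h prior cell attachment · Evaluation – parasite load inhibition, % · Technique – GalScreen luminescence, 60 min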
HSF1 activator: increases HSF-1 driven luciferase reporter signal. activation, % at 9 µM. NIH3T3-HGL HSF-1 luciferase reporter, MG132, 8 h; 100% = twice DMSO control signal. actives 1.7% (n = 300,000). AID 504408;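 active = mean replicate activation of at least 50% with a set share of replicates each reaching 50%; inconclusive = only one of those two conditions met; inactive = mean below 50% and too few replicates reaching it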;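 note: 0% = median of the neutral control wells and 100% = twice that signal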
* hit, by the source's call; ? = inconclusive; nt = not tested or not shown.

SMILES | L major viab | Hsp70 activator | HSF1 inh | T cruzi inh | HSF1 activator
Cc1c(N=NC2=C(O)CCCC2=O)c(=O)n(-c2ccccc2)n1C | -11 | 0 | -2 | -4 | -14
N#Cc1c(NC(=O)CSc2nnc(-c3ccccc3)o2)sc2c1CCCC2 | 2 | 0 | 52 | -2 | 76*
CCNC(=S)N/N=C/c1cn(Cc2ccc(F)cc2)c2ccccc12 | 16 | 0 | 20 | 43 | 36
Cc1ccc(CNS(=O)(=O)c2cc3c4c(c2)C(C)C(=O)N4CCC3)cc1 (stereo not given) | nt | nt | -12 | -8 | -26
O=C1/C(=C/c2cccnc2)CC/C1=C\c1cccnc1 | 82* | 0 | -6 | 2 | -7
Cc1ccc(Nc2nc(N)nc(CCl)n2)cc1 | nt | nt | 28 | 3 | 39
Cc1ccn2c(NC3CCCC3)c(-c3ccccn3)nc2c1 | 101* | 0 | 1 | 65* | -10
CC(=O)N1CCCC(N2CCN(c3cccc(C(F)(F)F)c3)CC2)C1 (stereo not given) | nt | nt | -4 | -5 | 11
N/N=C/C(=N\Nc1ccc(Cl)cc1)C(=O)c1ccncc1 | nt | nt | 0 | 19 | -25
CCN1CCN(CCCNC(=O)c2csc3c2CCCCC3)CC1 | 99* | 0 | -2 | 11 | -14
Cc1ccc(C)c(NC(=S)N2CCC(NC(=O)c3ccc(F)cc3)CC2)c1 | nt | nt | -1 | 3 | 11
CC1Cc2ccccc2N1C(=O)CO/N=C/c1ccc(OC(F)F)cc1 (stereo not given) | -8 | 0 | -88* | -8 | -90
O=C(Nc1ccc(Cl)cc1)OCc1cncs1 | 1 | 0 | 11 | 5 | 14
O=C(NCCN1CCN(C(=O)c2cccs2)CC1)C(=O)Nc1ccc(Br)cc1 | 73* | 0 | -3 | 5 | 0
CCOC(=O)c1c(-n2cnnn2)sc2c1CCCC2 | nt | nt | -5 | 4 | -10
CS(=O)(=O)N(Cc1ccccc1)c1ccc(C(=O)NCCSc2ccccn2)cc1 | 60* | 0 | 7 | 11 | 0
CCCCCC(=O)NN=C1CCN(Cc2ccccc2)CC1 | -4 | 0 | -3 | -5 | 0
CCOC(=O)C1CCCN(C(=O)c2sc3nc(-c4ccc(OC)cc4)cn3c2C)C1 (stereo not given) | 100* | 0 | -9 | -8 | -9
Clc1cc(Cl)c(OCc2nc(-c3ccccn3)no2)cc1Cl | -1 | 0 | 69 | 10 | 110*
COc1ccc(N(C)S(=O)(=O)c2cccc(C(=O)NCC3CCCCC3)c2)cc1 | 28 | 0 | 1 | 69* | 4
COc1ccc2c3c(cccc13)C(=O)N(O)C2=O | 35 | 0 | 2 | -70 | 16
COc1cc(/C=N/O)ccc1Oc1cnccn1 | nt | nt | -5 | -6 | 13
S=C(c1ccc(-c2ccc(Cl)cc2)o1)N1CCCCC1 | 7 | 0 | 62 | 21 | 101*
CCCCCCC1(C)NC(=S)N(c2ccccc2)N1 (stereo not given) | 51* | 0 | -1 | -7 | -9
CC(C)N1C(=O)S/C(=C/c2ccc3c(c2)n(C)c(=O)n3C)C1=O | 19 | 0 | 17 | -13 | 32
SMILES | L major viab | Hsp70 activator | HSF1 inh | T cruzi inh | HSF1 activator
c1cnc2c(OCc3nc4ccccc4[nH]3)cccc2c1 | 12 | 0 | 27 | -4 | 68*
O=C(CN1C(=O)S/C(=C\C=C\c2ccccc2)C1=O)Nc1ccccc1C(=O)O | nt | nt | 0 | -3 | 15
CC(C)(C)C(=O)Cn1c(=N)n(Cc2ccccc2Cl)c2ccccc21 | 100* | 0 | 3 | 57* | -5
Cc1cc(C)n(CC(O)Cn2c3ccc(Cl)cc3c3cc(Cl)ccc32)c(=O)n1 (stereo not given) | 17 | 0 | -3 | -12 | -2
COc1cc(CNCCN2CCOCC2)ccc1OCc1ccccc1Cl | 92* | 0 | 8 | 36 | 7
CC1(C)CC2CC(C)(CN2S(=O)(=O)c2ccc(C(=O)Nc3ccc(Cl)c(S(=O)(=O)N4CCOCC4)c3)cc2)C1 (stereo not given) | 97* | 0 | 6 | 63* | -4
CC1(C)CCCN(Cc2c(O)ccc3c(=O)c(-c4nc5ccccc5s4)c(N)oc23)C1 | nt | nt | 52 | 54 | 79*
COc1ccc(C(C#N)c2ccc(=O)[nH]n2)cc1 (stereo not given) | -4 | 0 | 5 | -24 | 7
O=C(CCN1CCOCC1)c1ccc(Br)cc1 | 33 | 0 | -3 | 15 | -13
CCOC(=O)C1CCCN(C(=O)c2cc(-c3ccncc3)nc3ccccc23)C1 (stereo not given) | nt | nt | -6 | 0 | -6
S=C(NCCc1ccc(Cl)cc1)NCc1ccccc1 | nt | nt | 2 | 4 | 10
COc1cc(OC)cc(C(=O)Nc2ccc(Nc3ccccc3)cc2)c1 | nt | nt | 13 | -1 | 17
COc1cc(/C=C(\NC(C)=O)C(=O)Nc2ccc(NC(C)=O)cc2)ccc1OC(C)=O | 57* | 0 | -3 | -8 | 7
O=C(COC(=O)c1cc(-c2cccs2)nc2ccccc12)NC1CCS(=O)(=O)C1 (stereo not given) | -5 | 0 | -1 | -4 | 3
O=C(Nc1cccc(S(=O)(=O)Nc2ccc(Cl)cc2)c1)c1cc2c(s1)CCCC2 | 34 | -1 | 15 | 65* | 16
O=C(NC(C(=O)c1ccccc1)N1CCCCC1)c1ccccc1 (stereo not given) | -3 | 0 | 31 | 0 | 82*
CN(C)CCCNC(=O)/C(=C/c1ccc(-c2ccc([N+](=O)[O-])cc2)o1)NC(=O)c1ccccc1 | nt | nt | 7 | 21 | 6
Oc1c(C(Nc2cccc(C(F)(F)F)c2)c2cccnc2)ccc2cccnc12 (stereo not given) | 100* | 0 | -12 | ? | -3
CC(=O)c1ccc(NC(=S)NCCc2ccccn2)cc1 | 71* | 0 | -3 | -15 | -17
CCN(c1ccccc1)S(=O)(=O)c1ccc(Cl)c(C(=O)NCCc2ccc(OC)cc2)c1 | 89* | 0 | 6 | 2 | 5
Fc1ccccc1OCCCCCCN1CCCC1 | 98* | 0 | 2 | 49 | 10
Cc1cccc(/C=N/Nc2cc(N3CCOCC3)nc(N3CCOCC3)n2)c1 | 87* | 0 | -4 | 69* | 7
CCN(CC)C(=O)COCc1cc(-c2ccc3c(c2)OCO3)on1 | nt | nt | 4 | -8 | 8
Cc1ccc(C(=O)c2ccccc2C(=O)OCC(=O)Nc2ccc(SC(F)F)cc2)cc1 | 66* | 0 | -5 | -16 | 28
CSc1nnc(NC(=O)c2nc(S(=O)(=O)Cc3ccccc3F)ncc2Cl)s1 | nt | nt | -22 | -21 | -25
SMILES | L major viab | Hsp70 activator | HSF1 inh | T cruzi inh | HSF1 activator
Cc1onc(-c2ccc(Cl)cc2)c1-c1ccnc(SCC(=O)Nc2cc(Cl)cc(Cl)c2)n1 | nt | nt | 3 | 59* | 8
Cn1ncc(Cl)c1C(=O)N1CCN(C23CC4CC(CC(C4)C2)C3)CC1 | nt | nt | 5 | 11 | 4
Cc1nc(C)c(C(=O)Nc2cccc(C)c2C)s1 | nt | nt | 3 | -14 | 7
COc1ccc(CN2CCN(CCc3ccccc3)C(CCO)C2)c(O)c1 (stereo not given) | 87* | 0 | 4 | -14 | 13
NC1=NC2(CCCC2)n2c(nc3ccccc32)N1 | 7 | 0 | -1 | -14 | 10
CC(C)NC(=O)c1cc(-c2ccco2)nn1-c1ccc(Cl)cc1 | 50* | 0 | 12 | 24 | 23
